This is an account of results in the array DNA melting data of Ke et al. (doi:10.1101/2024.01.08.574731).

A short description of data set [1]: folding enthalpy; higher = less favourable; fluorescence melt of hairpins on a sequencing array, two-state fit. The conditions noted are these: sodium 0.088 M. In short, it runs like this:
(§1)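 Library hairpins on a sequenced MiSeq flow cell carried annealed Cy3 and quencher oligos, and their Cy3 fluorescence was imaged in 50 mM Na-HEPES pH 8.0 with 25 mM NaCl, in 2.5 °C steps up to 60 °C. Signals were normalised to Cy3 before quenching and to control constructs. Melting temperature and folding enthalpy were obtained from bootstrapped two-state fits, combined by inverse-variance weighting across four replicates, and the fitted temperatures were then raised by 9.35 °C to match UV melts.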

A short description of data set [2]: melting temperature; fluorescence melt of hairpins on a sequencing array, two-state fit, raised by 9.35 °C to match UV melts. The conditions noted are these: sodium 0.088 M. In short, it runs like this:
as §1

For GCCACCGAAAGGTTAGGC ((((((....)))..))), in data set [1], the folding enthalpy is -25.5 kcal/mol. For the same sequence, the Tm in data set [2] came to 51.1 °C.
For GTTCTTGAAAAAGAAC ((((((....)))))) the same measures were -34.2 kcal/mol and 46.9 °C.
On to GATCATGGAAACATGATC (((((((....))))))), for which the folding enthalpy in data set [1] was -35.3 kcal/mol. The Tm in data set [2] was 56.2 °C.
On to GATCAGAGCTCTGATC ((((((....)))))), for which the folding enthalpy in data set [1] is -53 kcal/mol. Besides, the Tm in data set [2] came out at 54.1 °C.
On to GACATACGAAAGTAAGTC (((.(((....))).))), for which the folding enthalpy in data set [1] is -29.7 kcal/mol. Moreover, the Tm in data set [2] turned out to be 42.7 °C.
For GGTAGGGGAAACCCTATC (.(((((....))))).), the folding enthalpy in data set [1] was -24.4 kcal/mol. The Tm in data set [2] came out at 44.3 °C.
For GATCGTTCGGACGATC ((((((....)))))) the same measures were -37.8 kcal/mol and 56.9 °C.
Regarding GATCGTACGTACGATC ((((((....)))))), the folding enthalpy in data set [1] is -36 kcal/mol. Further, the Tm in data set [2] is 57.9 °C.
Turning to GCGTAGCACGC ((((...)))), the folding enthalpy in data set [1] was -11 kcal/mol. Besides, the Tm in data set [2] came to 68.2 °C.
For GATCATGAACATGATC ((((((....)))))) the same measures were -41 kcal/mol and 54 °C.
On to GCCCTGCGAAAGCCCGGC (((..((....))..))), for which the folding enthalpy in data set [1] was -23 kcal/mol. Besides, the Tm in data set [2] was 39.1 °C.
For GATCAGAGCCTGATC ((((((...)))))) the same measures were -25.4 kcal/mol and 47.4 °C.
For GACATCGGAAACGGTGTC ((((.((....)).)))), the folding enthalpy in data set [1] is -47 kcal/mol. Besides, the Tm in data set [2] was 52.2 °C.
The matching figures for GGATGAGGAAACTCGTCC (((.(((....))).))): -38.4 kcal/mol and 50.8 °C.
Consider GATCAAATAATTGATC ((((((....)))))), for which, in data set [1], the folding enthalpy was -27.9 kcal/mol. The Tm in data set [2] came to 34.7 °C.
Regarding GGTGTCCGAAAGGAGACC (((.(((....))).))), the folding enthalpy in data set [1] was -42.9 kcal/mol. Besides, the Tm in data set [2] is 58.3 °C.
Regarding GCGAAAGTCGC ((((...)))), in data set [1], the folding enthalpy was -16.6 kcal/mol. Also, the Tm in data set [2] stood at 43.8 °C.
For GATCTTATCAAAGATC ((((((....)))))) the same measures were -33.1 kcal/mol and 44.2 °C.
For GAACCCGAAAGGGGGTTC ((((((....)))..))) the same measures were -25.3 kcal/mol and 56 °C.
As to GCGAGTCGAAAGACACGC (((.(((....))).))), the folding enthalpy in data set [1] was -38.4 kcal/mol. The Tm in data set [2] was determined as 66.6 °C.
As for GCAGACCCGAAAGGGTGC (((..(((....)))))), in data set [1], the folding enthalpy is -14.2 kcal/mol. In addition, the Tm in data set [2] was found to be 50.3 °C.
With GAGACGCGAAAGCGACTC (((.(((....))).))), the folding enthalpy in data set [1] is -24.9 kcal/mol. The Tm in data set [2] came out at 66.4 °C.
Take CGAACCGGAAACGGATCG (((.(((....))).))): the folding enthalpy in data set [1] was -27.6 kcal/mol. The Tm in data set [2] amounted to 51.6 °C.
For the sequence GTCATCGGAAACGGTGAC ((((.((....)).)))), in data set [1], the folding enthalpy was -38.1 kcal/mol. The Tm in data set [2] came out at 55 °C.
For GGCAGGAAACTGCC (((((....))))) the same measures were -31.6 kcal/mol and 65.6 °C.
Consider GCCACGCGAAAGCCGGGC (((..((....))..))), for which the folding enthalpy in data set [1] is -24.1 kcal/mol. Also, in data set [2], the Tm was 58 °C.
In the case of GTCCTTGGAAACAAGGAC (((((((....))))))), the folding enthalpy in data set [1] was -38.8 kcal/mol. In data set [2], the Tm was determined as 59.8 °C.
For the sequence GCGTGGCACGC ((((...)))), the folding enthalpy in data set [1] is -31.8 kcal/mol. In addition, in data set [2], the Tm amounted to 56.8 °C.
GAACTAGAAATAGTTC ((((((....)))))): the folding enthalpy in data set [1] was -29.3 kcal/mol. Also, the Tm in data set [2] came to 42 °C.
Turning to GGCCGTGGAAACGTGGCC ((((..(....)..)))), in data set [1], the folding enthalpy was -39.9 kcal/mol. Further, the Tm in data set [2] turned out to be 55.5 °C.
For GCGAAGCGAAAGCGCCGC (((..((....))..))) the same measures were -17.9 kcal/mol and 65.4 °C.
